These results are taken from PubChem BioAssay.

Active and inactive are the calls of the source.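 How the source made its calls, unless noted: active means GFP response above 150% of the DMSO level; inconclusive means fewer than 70 events counted for a yeast strain; inactive means the rest.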

The nature of experiment [1]: RPL19A-GFP modulators, yeast TOR pathway, confirmation, cell-based, S. cerevisiae, flow cytometry, cherry picks, mother/daughter gates (AID 2270;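 active means GFP response below 50% of the DMSO control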). The settings on record: S. cerevisiae RPL19A-GFP strain, 3 h, at 10 µM, stronger effect = lower value, 100 = same GFP as DMSO wells.
Experiment [2] can be described thus: LAP4-GFP expression modulators in yeast, confirmation, cell-based, cherry picks, flow cytometry, mother/daughter gates (AID 2271;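 active means GFP response above 150% of the DMSO control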;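 further: ratio of sample to DMSO plate mean so 100% equals DMSO level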). The note with it: S. cerevisiae LAP4-GFP strain, 3 h, at 10 µM, stronger effect = higher value, 100 means same as DMSO control. Summed up: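 System: Alexa 633-stained baker's yeast GFP-fusion strain / Medium: synthetic complete (SC) yeast growth medium / Doses: compound at 10 µM, single point / Times: 3 h treatment at 30 °C with rotation / Detection: HT flow cytometry, GFP fluorescence channel / Benchmarks: DMSO-only negative wells, rapamycin 400 ng/mL positive wells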
(A flow cytometer gives signals particle by particle.)

The nature of experiment [3]: modulators of MEP2-GFP levels in yeast, confirmation, S. cerevisiae, flow cytometry GFP, cherry picks (AID 2272;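 active means GFP response above 150% of the DMSO control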;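 further: ratio of well signal to plate DMSO mean so 100% equals DMSO level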). The settings on record: S. cerevisiae MEP2-GFP strain, 3 h, at 10 µM, stronger effect = higher value.
Experiment [4] in a line: AGP1-GFP expression modulators, hit retest, confirmation, cell-based, flow cytometry, S. cerevisiae, cherry picks (AID 2273).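 Further: median GFP channel fluorescence over the whole cell population gate.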 The note with it: S. cerevisiae AGP1-GFP strain, 3 h, at 10 µM.
The nature of experiment [5]: modulators of CIT2-GFP expression in yeast, confirmation, S. cerevisiae, GFP fusion, cherry picks, mother/daughter gates (AID 2274). The settings on record: S. cerevisiae CIT2-GFP strain, flow cytometry, 3 h, at 10 µM, stronger effect = higher value.
Setting [6] is: measured here: daughter cell gate.
The mark [7] stands for this setting: measured here: mother cell gate.
The mark [8] stands for this setting: measured here: daughter cell gate response.
Where [9] appears, read: measured here: mother cell gate response.

Consider `COC(=O)C1CCN(C(=O)COC(=O)CCc2nc3ccccc3c(=O)[nH]2)CC1`, for which the GFP response vs DMSO is 98.8% (inactive) in experiment [1], 99.6% in experiment [1] (setting [6]), 99.8% in experiment [1] (setting [7]) and 99.5% (inactive) in experiment [3]. In addition, the GFP response relative to DMSO is 97.7% (inactive) in experiment [2], 97.9% in experiment [2] (setting [8]) and 96.5% in experiment [2] (setting [9]). Besides, the GFP response, % of DMSO is 98% (inactive) in experiment [4], 99.3% (inactive) in experiment [5], 102% in experiment [5] (setting [6]) and 95.6% in experiment [5] (setting [7]).

Turning to `Cc1ccccc1N1C(=O)C(Cl)=C(N2CCN(c3ccccc3)CC2)C1=O`, the GFP response vs DMSO in experiment [1] was 100% (inactive); in experiment [1] (setting [6]) it was 98.7%; in experiment [1] (setting [7]), 100%; in experiment [3], 100% (inactive). Besides, the figures for the GFP response relative to DMSO in experiment [2], in experiment [2] (setting [8]) and in experiment [2] (setting [9]) were 101% (inactive), 102% and 102%, respectively. In addition, the GFP response, % of DMSO in experiment [4] was 93% (inactive); in experiment [5], 95.2% (inactive); in experiment [5] (setting [6]), 94.8%; in experiment [5] (setting [7]), 94.4%.

With `COC(=O)c1ccc(NC(=O)c2nc(S(=O)(=O)Cc3cccc(C)c3)ncc2Cl)cc1`, the GFP response vs DMSO in experiment [1] was 98.4% (inactive); in experiment [1] (setting [6]), 96.1%; in experiment [1] (setting [7]) it was 98.7%; in experiment [3], 100% (inactive). Besides, the results for the GFP response relative to DMSO in experiment [2], in experiment [2] (setting [8]) and in experiment [2] (setting [9]) were 103% (inactive), 102% and 106%, respectively. Further, the GFP response, % of DMSO was 95.7% (inactive) in experiment [4], 88.7% (inactive) in experiment [5], 88.3% in experiment [5] (setting [6]) and 86.9% in experiment [5] (setting [7]).

Take `CCCN(Cc1nnc(-c2ccccc2Cl)o1)C(=O)c1cc([N+](=O)[O-])cc([N+](=O)[O-])c1`: the GFP response vs DMSO in experiment [1] is 97.3% (inactive); in experiment [1] (setting [6]), 98.4%; in experiment [1] (setting [7]), 96.1%; in experiment [3], 101% (inactive). Besides, the figures for the GFP response relative to DMSO in experiment [2], in experiment [2] (setting [8]) and in experiment [2] (setting [9]) were 97.7% (inactive), 96% and 98.4%, respectively. Moreover, the GFP response, % of DMSO in experiment [4] is 98.6% (inactive); in experiment [5], 94.4% (inactive); in experiment [5] (setting [6]) it was 94%; in experiment [5] (setting [7]), 94.9%.

As to `O=C1c2ccsc2SCCN1Cc1ccc(Cl)cc1`, the GFP response vs DMSO in experiment [1] is 93.6% (inactive); in experiment [1] (setting [6]), 86%; in experiment [1] (setting [7]), 97%; in experiment [3], 91.3% (inactive). Moreover, the GFP response relative to DMSO in experiment [2] was 135% (inactive); in experiment [2] (setting [8]), 128%; in experiment [2] (setting [9]), 144%. Besides, the GFP response, % of DMSO in experiment [4] is 93.9% (inactive); in experiment [5] it was 82.2% (inactive); in experiment [5] (setting [6]), 80.1%; in experiment [5] (setting [7]), 82.6%.

Consider `Cc1cc(S(=O)(=O)c2ccc([N+](=O)[O-])cn2)ccc1Br`, for which the GFP response vs DMSO in experiment [1] was 87.9% (inactive); in experiment [1] (setting [6]), 89.9%; in experiment [1] (setting [7]), 82.2%; in experiment [3] it was 114% (inactive). Moreover, the GFP response relative to DMSO in experiment [2] is 143% (inactive); in experiment [2] (setting [8]) it was 118%; in experiment [2] (setting [9]), 156%. Besides, the GFP response, % of DMSO in experiment [4] is 113% (inactive); in experiment [5] it was 120% (inactive); in experiment [5] (setting [6]), 138%; in experiment [5] (setting [7]) it was 103%.

For `COCCCNC(=O)c1ccc2c3c(onc13)-c1ccccc1C2=O`, the GFP response vs DMSO in experiment [1] is 96.3% (inactive); in experiment [1] (setting [6]), 102%; in experiment [1] (setting [7]), 92.9%; in experiment [3] it was 102% (inactive). Further, the GFP response relative to DMSO in experiment [2] was 132% (inactive); in experiment [2] (setting [8]), 126%; in experiment [2] (setting [9]), 137%. Besides, the GFP response, % of DMSO in experiment [4] was 83.6% (inactive); in experiment [5], 96.5% (inactive); in experiment [5] (setting [6]), 103%; in experiment [5] (setting [7]), 90.2%.

In the case of `Nc1ccc2nc(-c3ccc(-c4nc5ccc(N)cc5[nH]4)cc3)[nH]c2c1`, the GFP response vs DMSO is 99.3% (inactive) in experiment [1], 100% in experiment [1] (setting [6]), 96.1% in experiment [1] (setting [7]) and 112% (inactive) in experiment [3]. In addition, the GFP response relative to DMSO in experiment [2] was 111% (inactive); in experiment [2] (setting [8]) it was 108%; in experiment [2] (setting [9]), 94.4%. Moreover, the GFP response, % of DMSO is 99.1% (inactive) in experiment [4], 108% (inactive) in experiment [5], 92.3% in experiment [5] (setting [6]) and 93.8% in experiment [5] (setting [7]).

With `O=C(Cc1ccc(Cl)cc1)Nc1ccc(Br)cn1`, the GFP response vs DMSO in experiment [1] is 103% (inactive); in experiment [1] (setting [6]), 100%; in experiment [1] (setting [7]), 103%; in experiment [3], 118% (inactive). In addition, the GFP response relative to DMSO in experiment [2] is 108% (inactive); in experiment [2] (setting [8]), 106%; in experiment [2] (setting [9]) it was 111%. For the same molecule, the GFP response, % of DMSO in experiment [4] is 113% (inactive); in experiment [5] it was 105% (inactive); in experiment [5] (setting [6]) it was 112%; in experiment [5] (setting [7]), 99.3%.

`COc1ccc(CC2=C(O)c3ccccc3C(=O)C2=O)cc1`: the GFP response vs DMSO is 95.1% (inactive) in experiment [1], 91.3% in experiment [1] (setting [6]), 96.1% in experiment [1] (setting [7]) and 97.2% (inactive) in experiment [3]. Also, the GFP response relative to DMSO in experiment [2] was 129% (inactive); in experiment [2] (setting [8]), 113%; in experiment [2] (setting [9]) it was 135%. The GFP response, % of DMSO in experiment [4] is 97% (inactive); in experiment [5], 80.6% (inactive); in experiment [5] (setting [6]) it was 81.6%; in experiment [5] (setting [7]), 80.4%.

Turning to `CCN(Cc1ccccc1)S(=O)(=O)c1ccc(C(=O)Nc2nnc(-c3ccccc3OC)o2)cc1`, the GFP response vs DMSO is 98.4% (inactive) in experiment [1], 98.6% in experiment [1] (setting [6]), 98.4% in experiment [1] (setting [7]) and 102% (inactive) in experiment [3]. Besides, the GFP response relative to DMSO is 94.1% (inactive) in experiment [2], 92.8% in experiment [2] (setting [8]) and 94% in experiment [2] (setting [9]). For the same molecule, the GFP response, % of DMSO in experiment [4] is 96.4% (inactive); in experiment [5] it was 98.3% (inactive); in experiment [5] (setting [6]) it was 97.2%; in experiment [5] (setting [7]), 99.7%.

As to `O=C(NCc1ccncc1)C12CC3CC(CC(Cl)(C3)C1)C2`, the GFP response vs DMSO in experiment [1] was 96.2% (inactive); in experiment [1] (setting [6]) it was 98.1%; in experiment [1] (setting [7]), 96.8%; in experiment [3], 99% (inactive). For the same molecule, the results for the GFP response relative to DMSO in experiment [2], in experiment [2] (setting [8]) and in experiment [2] (setting [9]) were 97% (inactive), 95.9% and 96.2%, respectively. In addition, the GFP response, % of DMSO in experiment [4] was 99.8% (inactive); in experiment [5] it was 105% (inactive); in experiment [5] (setting [6]) it was 105%; in experiment [5] (setting [7]), 103%.

For `Cc1cccc(N2C(=O)c3cccc4c(N(C)CCO)ccc(c34)C2=O)c1`, the GFP response vs DMSO in experiment [1] was 98.8% (inactive); in experiment [1] (setting [6]), 96.9%; in experiment [1] (setting [7]), 99%; in experiment [3], 103% (inactive). Moreover, the GFP response relative to DMSO was 110% (inactive) in experiment [2], 106% in experiment [2] (setting [8]) and 109% in experiment [2] (setting [9]). Besides, the GFP response, % of DMSO in experiment [4] is 101% (inactive); in experiment [5], 105% (inactive); in experiment [5] (setting [6]), 105%; in experiment [5] (setting [7]), 104%.
